# Screening data from PubChem.
# CYP2C9 activ – CYP2C9 (human) activation; P11712; recombinant CYP2C9, luciferin-H conversion, luminescence; active compounds read high; factor 1 = untreated enzyme, 0 = blocked; activation factor at 5 µM; 1.4% of 96,000 active; AID 1024;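 active = activation factor of 2 or more for CYP2C9 at a 5 µM dose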;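 note: 0 = sulfaphenazole-blocked wells and 1 = vehicle-only wells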
# Target sequence (P11712 whole entry, looked up): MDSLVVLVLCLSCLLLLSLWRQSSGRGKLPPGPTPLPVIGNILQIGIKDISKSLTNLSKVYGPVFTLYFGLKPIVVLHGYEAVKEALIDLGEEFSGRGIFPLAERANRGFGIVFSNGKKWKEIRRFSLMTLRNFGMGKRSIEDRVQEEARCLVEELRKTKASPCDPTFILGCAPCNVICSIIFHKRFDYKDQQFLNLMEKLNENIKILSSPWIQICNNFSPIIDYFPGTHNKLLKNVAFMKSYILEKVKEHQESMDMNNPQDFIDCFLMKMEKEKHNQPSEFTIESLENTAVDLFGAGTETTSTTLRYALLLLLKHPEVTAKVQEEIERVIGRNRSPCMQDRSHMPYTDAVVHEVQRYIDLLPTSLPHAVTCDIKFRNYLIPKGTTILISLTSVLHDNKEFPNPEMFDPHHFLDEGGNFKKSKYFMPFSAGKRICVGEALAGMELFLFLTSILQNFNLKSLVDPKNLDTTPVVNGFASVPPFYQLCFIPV
# CYP2C19 activ – activators of human cytochrome P450 2C19 | recombinant CYP2C19, luciferin-H EGE luminescence; active compounds read high; 0 = fully inhibited enzyme, 1 = untreated enzyme | activation factor at 5 µM | 96,000 tested, under 10 active;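 active = activation factor of at least 2 at 5 µM in the primary screen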;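 note: 0 = wells with 2.5 mM tranylcypromine and 1 = vehicle-only wells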
# Cav3 T inh – blocks human Cav3.2 T-type calcium channel; O95180; Cav3.2-expressing cells, Fluo-4 calcium fluorescence FDSS; active compounds read low; B-score at 10 µM; 4% of 100,000 active;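 active = single-dose well whose peak fluorescence ratio is a statistical outlier from its plate by either plate-standardised score or position-corrected B-score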
# CYP2C9 inh – blocks human cytochrome P450 2C9 | P11712 | CYP2C9 Supersomes, luciferin-H conversion, luminescence | inhibition, % at 5 µM | 20% of 96,000 active;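 active = blocking of liver enzyme CYP2C9 beyond about 50% at 5 µM, limit read from the data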
# Rev-RRE block – inhibitors of HIV-1 Rev-RRE RNA interaction | inhibition, % at 8 µM | Rev peptide-RRE RNA binding, FRET | P05866 | 0.79% of 97,000 active;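 active = inhibition above the screen-wide mean plus 3 SD, cut at about 35% in these data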;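 note: 0% = median DMSO wells and 100% = median Neomycin B control wells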
# Target sequence (P05866 whole entry, looked up): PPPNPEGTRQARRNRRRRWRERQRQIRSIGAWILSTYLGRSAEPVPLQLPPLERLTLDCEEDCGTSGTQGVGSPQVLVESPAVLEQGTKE
#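 Test system – labelled RRE RNA duplex and labelled Rev peptide · Signal – fluorescein-to-Cy5 FRET, 480 nm excitation · Evaluation – % inhibition of FRET ratio versus controls · Benchmarks – DMSO low control, neomycin B high control · Incubation – 5 min RNA-compound premix plus 15 min binding step, 25 °C · Medium – HEPES pH 7.5 salt buffer with EDTA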
# CYP2C19 inh – inhibitors of human CYP2C19; P33261; CYP2C19 Supersomes, luciferin-H EGE luminescence, 30 min; inhibition, % at 5 µM; 21% of 96,000 active;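 active = CYP2C19 inhibition above a set limit at 5 µM in the primary screen, cut at about 50% in these data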;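 note: plate controls were negative control wells for no effect and 2.5 mM tranylcypromine positive control for full effect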
# * = called active by the depositor; . = no result shown. An excerpt weighted towards active compounds, which were near 27% of everything screened.
SMILES,CYP2C9 activ,CYP2C19 activ,Cav3 T inh,CYP2C9 inh,Rev-RRE block,CYP2C19 inh
CCCOc1ccc(C(=O)N2CCN(c3ccc(N)cc3Cl)CC2)cc1,0.2,0.2,-0.037,80.4*,-1.4,84.3*
Cc1ccc(NC(=S)N/N=C/c2ccc(Cl)c([N+](=O)[O-])c2)cc1,0.4,0.8,0.173,55.7*,5.5,22.0
Cc1nnc2c3cnn(-c4ccc(Cl)cc4)c3ncn12,1.1,0.9,.,-9.0,.,8.9
C=CCN(CC=C)C(=O)Cc1ccc(F)cc1,1.2,0.7,-0.0897,-18.9,2.7,25.8
O=C(NCc1ccncc1)Nc1ccccc1,0.7,0.5,-0.571,33.5,10.0,53.7*
Cc1ccc(S(=O)(=O)Nc2ccc(NC(=O)CN3CCCCC3)c(Cl)c2)cc1,0,0.3,-2.33,100.0*,4.8,70.6*
CCCN(CCO)Cc1cccc(Cl)c1,1,0.9,0.365,-4.8,9.3,7.1
CCOc1cc(CNCCO)cc(Br)c1OCc1ccc(Cl)cc1,0.9,0.2,.,13.6,-1.3,77.7*
NS(=O)(=O)c1ccc(Nc2nc(-c3ccc(O)cc3O)cs2)cc1,0.3,0.2,-0.634,68.3*,4.4,79.4*
C=CCn1c(=O)c2ccccc2n2c(SCc3csc(-c4ccccc4)n3)nnc12,0.7,0.7,0.476,25.3,.,29.4
COC(=O)c1c(NC(=O)c2nc3ncccn3n2)sc(C(=O)N(C)C)c1C,1.1,1.1,.,-6.3,.,-9.9
Cc1ccc(C(=O)Nc2nccs2)cc1S(=O)(=O)N1CCCCC1,0.3,0.3,-1.92,67.6*,5.2,66.5*
CN(c1ccccc1)C(c1ccc(F)cc1)c1nnnn1C1CCCC1 (stereo unspecified),0.2,0.1,-7.51*,82.1*,2.9,90.3*
Cc1csc(NC(=O)Cc2c[nH]c3ccccc23)n1,0.7,0.6,-4.12*,28.1,5.3,35.2
CC(C)(O)[C@@H]1[C@@H]2C[C@@]3(CC[C@]4(C)C(CCC5[C@@]6(C)CC[C@H](O)C(C)(C)C6CC[C@]54C)[C@@H]13)C(=O)O2 (stereo partly specified),.,.,0.136,.,.,.
COc1ccc(CNc2nc3c(c(=O)n(Cc4ccc(Br)cc4)c(=O)n3C)n2C)cc1,0.4,0.5,-2.1,63.0*,3.0,48.3
CC(=O)Oc1ccccc1-c1nc(C)nc(N(C)C(C)=O)n1,1.2,0.6,-0.991,-16.6,.,38.4
COc1ccc(-n2c(COc3ccc4ccccc4c3)nnc2SCC(=O)NCc2ccco2)cc1,0.5,0.5,-6.38*,51.5*,-5.4,46.5
Cc1ccnc(SCC(=O)n2c3c(c4ccccc42)CC(C)CC3)n1 (stereo unspecified),0.9,0.8,-0.482,10.6,2.4,23.8
CC1CCCC/C1=N\NS(=O)(=O)c1ccc(Br)cc1 (stereo unspecified),0.5,0.7,-2.03,50.8*,-2.2,26.2
COc1ccccc1NC(=O)CSc1nnc(-c2ccco2)n1Cc1ccco1,0.2,0.2,-0.148,77.0*,3.2,83.0*
Cc1ccc(C(=O)NNC(=O)C2CCCN(c3ncccn3)C2)cc1 (stereo unspecified),0.9,0.7,0.829,9.3,-2.8,28.5
O=C(NC1CC1)C1=C[C@H](C2CC2)C[C@H](OCCCCO)O1,.,.,-0.599,.,.,.
Cn1ncc(Cl)c1C(=O)NC(=S)Nc1sc2c(c1C#N)CCCCC2,0.4,0.8,-0.214,63.1*,1.0,16.9
Cc1nc2ccc(NC(=O)NCCCO)cc2s1,1.2,1.2,0.384,-22.8,6.5,-24.6
SMILES,CYP2C9 activ,CYP2C19 activ,Cav3 T inh,CYP2C9 inh,Rev-RRE block,CYP2C19 inh
O=C(C1CCN(S(=O)(=O)c2cccs2)CC1)N1CCc2ccccc2C1,0.9,0.8,0.244,7.6,11.0,22.0
CN(C)c1oc(-c2ccc(OCc3ccccc3)cc2)nc1C#N,0.9,0.2,0.683,14.9,-3.6,79.5*
O=C(COC(=O)c1ccc(Cl)c(S(=O)(=O)N2CCCC2)c1)NC1CCCC1,0.7,0.3,-0.142,34.3,2.3,65.3*
CCOC(=O)c1oc2c(CN3CCCCC3C)c(O)ccc2c(=O)c1-c1ccc(OC)c(OC)c1 (stereo unspecified),0.9,1,1.18,13.4,-3.5,0.6
Cc1cccc(C)c1OCC(=O)Nc1ncn[nH]1,1,0.4,0.949,1.2,3.7,62.8*
COC(=O)C1=C(O)C(C(=O)OC)C(c2ccc(C)cc2)C(C#N)(C#N)C1c1ccc(C)cc1 (stereo unspecified),.,.,-5.55*,.,7.7,.
Cc1ccc(-c2nc(SCC(=O)NCC3CCCO3)c(-c3ccccc3)[nH]2)cc1 (stereo unspecified),.,.,0.515,.,.,.
COC(=O)C(Cc1ccc(OC(=O)c2ccc(C)cc2)cc1)N1Cc2ccccc2C1=O (stereo unspecified),0.5,0.7,0.479,50.4*,5.9,28.5
COc1ccc(-c2noc(C(C)n3nc(C)c([N+](=O)[O-])c3C)n2)cc1OC (stereo unspecified),0.4,0.8,-0.284,59.0*,7.7,24.7
O=C(Nc1nccs1)C(=O)c1c[nH]c2ccccc12,0.8,0.4,0.038,18.5,2.2,63.0*
Cc1onc(-c2ccccc2Cl)c1C(=O)Nc1ccc(CN2CCCC2)cc1,0.5,0.5,1.47,49.3,-0.8,49.0
COC(=O)c1ccc(-n2c(C)ccc2-c2ccccc2)cc1,0.1,0.1,-1.16,86.0*,-0.2,85.7*
CCc1nnc(NC(=O)CSc2nnc3c4ccccc4n(C)c3n2)s1,0.4,0.9,1.58,57.9*,.,9.5
O=C(CSc1ccccn1)Nc1nncs1,.,.,0.275,.,7.6,.
O=C(Nc1ccc(O)c(-c2nc3ccccc3o2)c1)C1(c2ccccc2)CCCC1,0.1,0.8,-1.29,87.4*,14.0,24.3
COc1ccc(-n2c(SCC(N)=O)nc3nc4c(cc3c2=O)COC(C)(C)C4)cc1,0.9,1,.,8.2,-1.4,-4.9
CCCC(=O)Nc1nnc(SCC(=O)NCc2cccs2)s1,1,0.8,0.862,3.0,1.9,16.8
CCOC(=O)C(NC=O)(NC(C)(C)C)C(=O)OCC,1,1,-0.145,-3.1,12.2,-0.6
Cc1cc(S(=O)(=O)N(Cc2ccccc2)Cc2ccc(N(C)C)cc2)ccc1-n1cnnn1,.,.,-1.38,.,.,.
O=C1C(=O)N(CCCn2ccnc2)C(c2ccccn2)/C1=C(/O)c1ccccc1 (stereo unspecified),0.5,0.9,.,49.4,.,8.0
CCOC(=O)C1CCCN(C(=O)c2ccccc2SCCOC)C1 (stereo unspecified),0.3,0.4,1.12,67.8*,4.2,61.3*
O=C(NNC(=O)c1ccc(O)cc1O)c1ccc(Cl)cc1,2*,0.9,-0.876,-99.9,4.2,9.2
CCOC(=O)C1=C(C)NC(C)=C(C(=O)OCC)C1C(=O)OC1CCOC1=O (stereo unspecified),1,0.7,-0.00956,-3.6,-0.8,27.6
CCOC(=O)C(Cc1cc(C(C)=O)ccc1OC(C)C)C(=O)OCC,0.4,0.4,-1.42,61.2*,-4.5,60.4*
